Experimental data: ChEMBL document CHEMBL1155010, “Synthesis and biological evaluation of substituted [18F]imidazo[1,2-a]pyridines and [18F]pyrazolo[1,5-a]pyrimidines for the study of the peripheral benzodiazepine receptor using positron emission tomography” (J Med Chem, 2008)

Experiments:
Kidney [1] = test: Biodistribution in Sprague-Dawley rat kidney assessed per gram of tissue at 1 MBq, iv after 0.25 hrs; type: ADME, organism-based; settings: in vivo
Outline: (§1)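 Male SD rats aged 8-10 weeks got 1 MBq [18F]tracer by tail vein in 0.1 mL. Groups of n = 4 were killed (CO2, then cervical fracture) at 0.25, 0.5, 1 and 4 h. Organs were weighed and gamma counted against a diluted standard of the injectate. Results are %ID per gram wet tissue, mean with standard deviation.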

Kidney [2] = test: Biodistribution in Sprague-Dawley rat kidney assessed per gram of tissue at 1 MBq, iv after 0.5 hrs; type: ADME, organism-based; settings: in vivo; outline: as §1
Kidney [3] = test: Biodistribution in Sprague-Dawley rat kidney assessed per gram of tissue at 1 MBq, iv after 1 hr; type: ADME, organism-based; settings: in vivo; outline: as §1
Kidney [4] = test: Biodistribution in Sprague-Dawley rat kidney assessed per gram of tissue at 1 MBq, iv after 4 hrs; type: ADME, organism-based; settings: in vivo; outline: as §1
Heart [5] = test: Biodistribution in Sprague-Dawley rat heart assessed per gram of tissue at 1 MBq, iv after 0.25 hrs; type: ADME, organism-based; settings: in vivo; outline: as §1
Heart [6] = test: Biodistribution in Sprague-Dawley rat heart assessed per gram of tissue at 1 MBq, iv after 0.5 hrs; type: ADME, organism-based; settings: in vivo; outline: as §1
Heart [7] = test: Biodistribution in Sprague-Dawley rat heart assessed per gram of tissue at 1 MBq, iv after 1 hr; type: ADME, organism-based; settings: in vivo; outline: as §1
Heart [8] = test: Biodistribution in Sprague-Dawley rat heart assessed per gram of tissue at 1 MBq, iv after 4 hrs; type: ADME, organism-based; settings: in vivo; outline: as §1
Lung [9] = test: Biodistribution in Sprague-Dawley rat lungs assessed per gram of tissue at 1 MBq, iv after 0.25 hrs; type: ADME, organism-based; settings: in vivo; outline: as §1
Lung [10] = test: Biodistribution in Sprague-Dawley rat lungs assessed per gram of tissue at 1 MBq, iv after 0.5 hrs; type: ADME, organism-based; settings: in vivo; outline: as §1
Lung [11] = test: Biodistribution in Sprague-Dawley rat lungs assessed per gram of tissue at 1 MBq, iv after 1 hr; type: ADME, organism-based; settings: in vivo; outline: as §1
Lung [12] = test: Biodistribution in Sprague-Dawley rat lungs assessed per gram of tissue at 1 MBq, iv after 4 hrs; type: ADME, organism-based; settings: in vivo; outline: as §1
Spleen [13] = test: Biodistribution in Sprague-Dawley rat spleen assessed per gram of tissue at 1 MBq, iv after 0.25 hrs; type: ADME, organism-based; settings: in vivo; outline: as §1
Spleen [14] = test: Biodistribution in Sprague-Dawley rat spleen assessed per gram of tissue at 1 MBq, iv after 0.5 hrs; type: ADME, organism-based; settings: in vivo; outline: as §1
Spleen [15] = test: Biodistribution in Sprague-Dawley rat spleen assessed per gram of tissue at 1 MBq, iv after 1 hr; type: ADME, organism-based; settings: in vivo; outline: as §1
Spleen [16] = test: Biodistribution in Sprague-Dawley rat spleen assessed per gram of tissue at 1 MBq, iv after 4 hrs; type: ADME, organism-based; settings: in vivo; outline: as §1
Liver [17] = test: Biodistribution in Sprague-Dawley rat liver assessed per gram of tissue at 1 MBq, iv after 0.25 hrs; type: ADME, organism-based; settings: in vivo; outline: as §1
Liver [18] = test: Biodistribution in Sprague-Dawley rat liver assessed per gram of tissue at 1 MBq, iv after 0.5 hrs; type: ADME, organism-based; settings: in vivo; outline: as §1
Liver [19] = test: Biodistribution in Sprague-Dawley rat liver assessed per gram of tissue at 1 MBq, iv after 1 hr; type: ADME, organism-based; settings: in vivo; outline: as §1
Liver [20] = test: Biodistribution in Sprague-Dawley rat liver assessed per gram of tissue at 1 MBq, iv after 4 hrs; type: ADME, organism-based; settings: in vivo; outline: as §1
Adrenal [21] = test: Biodistribution in Sprague-Dawley rat adrenals assessed per gram of tissue at 1 MBq, iv after 0.25 hrs; type: ADME, organism-based, Adrenal tissue; settings: in vivo; outline: as §1
Adrenal [22] = test: Biodistribution in Sprague-Dawley rat adrenals assessed per gram of tissue at 1 MBq, iv after 0.5 hrs; type: ADME, organism-based, Adrenal tissue; settings: in vivo; outline: as §1
Adrenal [23] = test: Biodistribution in Sprague-Dawley rat adrenals assessed per gram of tissue at 1 MBq, iv after 1 hr; type: ADME, organism-based, Adrenal tissue; settings: in vivo; outline: as §1
Adrenal [24] = test: Biodistribution in Sprague-Dawley rat adrenals assessed per gram of tissue at 1 MBq, iv after 4 hrs; type: ADME, organism-based, Adrenal tissue; settings: in vivo; outline: as §1
[25] = Biodistribution in Sprague-Dawley rat testis assessed per gram of tissue at 1 MBq, iv after 0.25 hrs; type: ADME, organism-based; settings: in vivo; outline: as §1
[26] = Biodistribution in Sprague-Dawley rat testis assessed per gram of tissue at 1 MBq, iv after 0.5 hrs; type: ADME, organism-based; settings: in vivo; outline: as §1
[27] = Biodistribution in Sprague-Dawley rat testis assessed per gram of tissue at 1 MBq, iv after 1 hr; type: ADME, organism-based; settings: in vivo; outline: as §1
[28] = Biodistribution in Sprague-Dawley rat testis assessed per gram of tissue at 1 MBq, iv after 4 hrs; type: ADME, organism-based; settings: in vivo; outline: as §1
[29] = Ratio of drug level in olfactory bulb to blood in Sprague-Dawley rat at 1 MBq, iv; type: ADME
Outline: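 Same rat biodistribution as above: 1 MBq iv by tail vein, n = 4 per time point, 0.25-4 h, gamma counting as %ID/g. Ratio is the olfactory bulb radioactivity concentration divided by the blood concentration at each time.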

Femur [30] = test: Biodistribution in Sprague-Dawley rat femur at 1 MBq, iv after 0.25 hrs; type: ADME, organism-based; settings: in vivo; outline: as §1
Femur [31] = test: Biodistribution in Sprague-Dawley rat femur at 1 MBq, iv after 4 hrs; type: ADME, organism-based; settings: in vivo; outline: as §1
[32] = Metabolic stability in Sprague-Dawley rat plasma assessed as drug remaining at 30 MBq after 4 hrs by Radio-HPLC analysis; type: ADME, cell-free; settings: read-out: Stability
Outline: (§2)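 Rats received 30 MBq tracer and were sampled at 0.25, 0.5, 1 and 4 h. Plasma was diluted with water containing unlabeled carrier and KF and injected directly. Frontal cortex or olfactory bulb was sonicated in acetonitrile/water 1:1 with carrier and KF, centrifuged, and the supernatant diluted. Radio-HPLC used a precolumn switched to C18 with a CH3CN/0.05 M sodium acetate pH 5.5 gradient. Result is % parent remaining.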

[33] = Metabolic stability in Sprague-Dawley rat frontal cortex assessed as drug remaining at 30 MBq after 0.25 hrs by Radio-HPLC analysis; type: ADME, tissue-based; settings: read-out: Stability; outline: as §2
[34] = Metabolic stability in Sprague-Dawley rat frontal cortex assessed as drug remaining at 30 MBq after 4 hrs by Radio-HPLC analysis; type: ADME, tissue-based; settings: read-out: Stability; outline: as §2
[35] = Metabolic stability in Sprague-Dawley rat olfactory bulb assessed as drug remaining at 30 MBq after 0.25 hrs by Radio-HPLC analysis; type: ADME, tissue-based; settings: read-out: Stability; outline: as §2
[36] = Metabolic stability in Sprague-Dawley rat olfactory bulb assessed as drug remaining at 30 MBq after 4 hrs by Radio-HPLC analysis; type: ADME, tissue-based; settings: read-out: Stability; outline: as §2
Blood [37] = test: Biodistribution in Sprague-Dawley rat blood at 1 MBq, iv after 0.25 hrs; type: ADME, organism-based; settings: in vivo; outline: as §1
Blood [38] = test: Biodistribution in Sprague-Dawley rat blood at 1 MBq, iv after 4 hrs; type: ADME, organism-based; settings: in vivo; outline: as §1
[39] = Metabolic stability in Sprague-Dawley rat plasma assessed as drug remaining at 30 MBq after 0.25 hrs by Radio-HPLC analysis; type: ADME, cell-free; settings: read-out: Stability; outline: as §2
[40] = Lipophilicity, log p at pH 7.5; type: physicochemical; settings: buffer
Outline: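 RP-HPLC on a C18 column with methanol/0.1 M phosphate buffer pH 7.5 (60/40) at 1 mL/min. Samples were dissolved in methanol. log P7.5 was estimated by comparing retention time with that of reference compounds of known log P.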

Translocator protein [41] = biological target: T1, Translocator protein (Rattus norvegicus, UniProt P16257); test: Displacement of [3H]PK11195 from peripheral benzodiazepine receptor in rat kidney membrane; type: cell membranes
Translocator protein [42] = biological target: T1, Translocator protein; test: Displacement of [3H]Ro 5-4864 from peripheral benzodiazepine receptor in rat kidney membrane; type: cell membranes
[43] = Displacement of [3H]flumazenil from central benzodiazepine receptor in rat brain cortex membrane; type: cell membranes
Outline: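 Rat brain cortex membranes (100-150 µg protein) were incubated in triplicate at 25 °C for 45 min with [3H]flumazenil (2 nM) and 7 ligand concentrations (10^-10 to 10^-5 M). Nonspecific binding was set with flumazenil 20 µM. Assays were filtered, washed with ice-cold Tris/HCl pH 7.4 and counted. Ki was derived from IC50 by Cheng-Prusoff.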

T1 sequence (P16257 whole entry, looked up): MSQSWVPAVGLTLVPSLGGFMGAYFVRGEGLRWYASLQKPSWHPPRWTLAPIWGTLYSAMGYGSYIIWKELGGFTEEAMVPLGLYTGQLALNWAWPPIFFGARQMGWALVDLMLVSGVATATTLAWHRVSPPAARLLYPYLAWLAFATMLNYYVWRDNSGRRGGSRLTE

CCN(CC)C(=O)Cc1c(-c2ccc(OCC[18F])cc2)nc2ccc(Cl)cn12
Drug uptake (Kidney [1]): 3.3 %ID
Drug uptake (Kidney [2]): 3.2 %ID
Drug uptake (Kidney [3]): 2.7 %ID
Drug uptake (Kidney [4]): 1.3 %ID
Drug uptake (Heart [5]): 4.3 %ID
Drug uptake (Heart [6]): 4.4 %ID
Drug uptake (Heart [7]): 4.6 %ID
Drug uptake (Heart [8]): 2.8 %ID
Drug uptake (Lung [9]): 14.3 %ID
Drug uptake (Lung [10]): 12.1 %ID
Drug uptake (Lung [11]): 11.6 %ID
Drug uptake (Lung [12]): 8.1 %ID
Drug uptake (Spleen [13]): 4.5 %ID
Drug uptake (Spleen [14]): 3.9 %ID
Drug uptake (Spleen [15]): 3.4 %ID
Drug uptake (Spleen [16]): 1.9 %ID
Drug uptake (Liver [17]): 0.63 %ID
Drug uptake (Liver [18]): 0.52 %ID
Drug uptake (Liver [19]): 0.35 %ID
Drug uptake (Liver [20]): 0.29 %ID
Drug uptake (Adrenal [21]): 6.7 %ID
Drug uptake (Adrenal [22]): 7.9 %ID
Drug uptake (Adrenal [23]): 7.3 %ID
Drug uptake (Adrenal [24]): 7.1 %ID
Drug uptake [25]: 0.17 %ID
Drug uptake [26]: 0.23 %ID
Drug uptake [27]: 0.31 %ID
Drug uptake [28]: 0.42 %ID
Kp [29]: 2
Drug uptake (Femur [30]): 0.4 % ID/g
Drug uptake (Femur [31]): 0.7 % ID/g
remaining at 4 h [32]: < 1%
remaining at 0.25 h [33]: 55%
remaining at 4 h [34]: 10%
remaining at 0.25 h [35]: 80%
remaining at 4 h [36]: 40%

CCN(CC)C(=O)Cc1c(-c2ccc(OCCC[18F])cc2)nc2ccc(Cl)cn12
Drug uptake (Kidney [1]): 4.3 %ID
Drug uptake (Kidney [2]): 5 %ID
Drug uptake (Kidney [3]): 3.7 %ID
Drug uptake (Kidney [4]): 1.8 %ID
Drug uptake (Heart [5]): 7.8 %ID
Drug uptake (Heart [6]): 8.3 %ID
Drug uptake (Heart [7]): 6.4 %ID
Drug uptake (Heart [8]): 2.9 %ID
Drug uptake (Lung [9]): 12.3 %ID
Drug uptake (Lung [10]): 7.7 %ID
Drug uptake (Lung [11]): 4.1 %ID
Drug uptake (Lung [12]): 2.2 %ID
Drug uptake (Spleen [13]): 5.5 %ID
Drug uptake (Spleen [14]): 6 %ID
Drug uptake (Spleen [15]): 4.5 %ID
Drug uptake (Spleen [16]): 2.5 %ID
Drug uptake (Liver [17]): 1.08 %ID
Drug uptake (Liver [18]): 0.79 %ID
Drug uptake (Liver [19]): 0.61 %ID
Drug uptake (Liver [20]): 0.3 %ID
Drug uptake (Adrenal [21]): 8.5 %ID
Drug uptake (Adrenal [22]): 11.8 %ID
Drug uptake (Adrenal [23]): 9.6 %ID
Drug uptake (Adrenal [24]): 11.4 %ID
Drug uptake [25]: 0.33 %ID
Drug uptake [26]: 0.43 %ID
Drug uptake [27]: 0.41 %ID
Drug uptake [28]: 0.53 %ID
Drug uptake (Blood [37]): 0.3 % ID/g
Drug uptake (Blood [38]): 0.1 % ID/g
Drug uptake (Femur [30]): 0.6 % ID/g
Drug uptake (Femur [31]): 2.2 % ID/g
remaining at 0.25 h [39]: 10%
remaining at 0.25 h [33]: 55%
remaining at 4 h [34]: 30%

CCN(CC)C(=O)Cc1c(-c2ccc(OCCF)cc2)nc2ccc(Cl)cn12
logD [40]: 2.7
Ki (Translocator protein [41]): 5.8 nM
Ki (Translocator protein [42]): 3.3 nM
Ki [43]: 790 nM

CCN(CC)C(=O)Cc1c(-c2ccc(OCCCF)cc2)nc2ccc(Cl)cn12
logD [40]: 3.2
Ki (Translocator protein [41]): 3.7 nM
Ki (Translocator protein [42]): 4.2 nM
Ki [43]: 800 nM
